Converted amounts (≈) assume the structure as drawn.
Experiments:
[1] = system: Staphylococcus aureus; test: Antimicrobial activity against methicillin-resistant Staphylococcus aureus 700699; assay type: functional
Procedure, shortened: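 MIC taken as the lowest compound concentration preventing visible bacterial growth after incubation at 37 °C for 18–24 h.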

[2] = system: Escherichia coli; test: Antimicrobial activity against Escherichia coli ATCC 25922; assay type: functional
Procedure, shortened: (§1)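 MIC taken as lowest concentration giving no visible bacterial growth after incubation at 37 °C for 18–24 h.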

[3] = system: HEp-2; test: Cytotoxicity against human Hep2 laryngeal carcinoma cell line; assay type: functional
[4] = system: Staphylococcus aureus; test: Antimicrobial activity against Staphylococcus aureus ATCC 29213; assay type: functional; procedure, shortened: as §1
[5] = biological target: DNA gyrase (Escherichia coli, UniProt P0AES4+P0AES6); test: Inhibitory activity against wild type Escherichia coli gyrase; assay type: protein-complex assay
[6] = biological target: DNA topoisomerase 4 subunit A (Staphylococcus aureus, UniProt P0C1U9); test: Inhibitory activity against wild type Staphylococcus aureus topoisomerase 4
[7] = biological target: DNA topoisomerase II (Homo sapiens) (UniProt P11388+Q02880); test: Inhibitory activity against human topoisomerase 2; assay type: protein assay

Sequence of DNA topoisomerase 4 subunit A (P0C1U9 whole entry): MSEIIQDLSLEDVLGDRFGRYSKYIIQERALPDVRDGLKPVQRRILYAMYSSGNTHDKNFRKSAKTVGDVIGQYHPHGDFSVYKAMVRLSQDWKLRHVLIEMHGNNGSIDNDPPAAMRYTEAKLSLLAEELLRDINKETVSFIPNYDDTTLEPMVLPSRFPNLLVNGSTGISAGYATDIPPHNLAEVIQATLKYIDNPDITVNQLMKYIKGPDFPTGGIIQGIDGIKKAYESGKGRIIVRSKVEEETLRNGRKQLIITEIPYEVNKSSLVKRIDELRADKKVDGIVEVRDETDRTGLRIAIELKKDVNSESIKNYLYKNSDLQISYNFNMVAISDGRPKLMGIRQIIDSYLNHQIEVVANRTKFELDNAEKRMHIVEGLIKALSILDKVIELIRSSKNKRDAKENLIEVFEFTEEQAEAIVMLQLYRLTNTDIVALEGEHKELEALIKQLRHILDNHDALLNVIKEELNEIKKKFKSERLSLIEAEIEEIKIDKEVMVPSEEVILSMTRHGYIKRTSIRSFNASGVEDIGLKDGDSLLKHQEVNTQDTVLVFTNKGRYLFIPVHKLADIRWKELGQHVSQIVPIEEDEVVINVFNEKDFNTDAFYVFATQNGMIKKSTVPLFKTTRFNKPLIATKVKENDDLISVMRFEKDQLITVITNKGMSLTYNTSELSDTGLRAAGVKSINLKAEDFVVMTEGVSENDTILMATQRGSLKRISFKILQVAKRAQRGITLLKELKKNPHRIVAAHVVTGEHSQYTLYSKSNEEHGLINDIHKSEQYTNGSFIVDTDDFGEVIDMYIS

| SMILES | MIC [1] [µg/mL] | MIC [2] [µg/mL] | CC50 [3] [µM] | MIC [4] [µg/mL] | IC50 [5] [µM] | IC50 [6] [µM] | EC2 [7] [µM] |
| --- | --- | --- | --- | --- | --- | --- | --- |
| O=c1[nH]sc2c1c(=O)c1cc(F)c(-c3ccccc3F)cc1n2C1CC1 | 8 (≈ 21.6 µM) | 0.125 (≈ 0.337 µM) | > 100 | 0.015 (≈ 0.0405 µM) | – | – | – |
| NCc1ccc(-c2cc3c(cc2F)c(=O)c2c(=O)[nH]sc2n3C2CC2)cc1 | 8 (≈ 21 µM) | 0.015 (≈ 0.0393 µM) | 4 | 0.03 (≈ 0.0787 µM) | 0.1 | 1.5 | – |
| NCCc1ccc(-c2cc3c(cc2F)c(=O)c2c(=O)[nH]sc2n3C2CC2)cc1 | > 64 | 0.06 (≈ 0.152 µM) | 11 | 0.02 (≈ 0.0506 µM) | – | – | – |
| Cc1ccc(-c2cc3c(cc2F)c(=O)c2c(=O)[nH]sc2n3C2CC2)cc1N | 2 (≈ 5.24 µM) | 0.125 (≈ 0.328 µM) | 18 | 0.008 (≈ 0.021 µM) | – | – | – |
| NCC(=O)Nc1ccc(-c2cc3c(cc2F)c(=O)c2c(=O)[nH]sc2n3C2CC2)cc1 | 64 (≈ 151 µM) | 1 (≈ 2.36 µM) | > 75 | 0.25 (≈ 0.589 µM) | – | – | – |
| CN(C)c1cccc(-c2cc3c(cc2F)c(=O)c2c(=O)[nH]sc2n3C2CC2)c1 | 32 (≈ 80.9 µM) | 2 (≈ 5.06 µM) | > 100 | 0.06 (≈ 0.152 µM) | – | – | – |
| O=c1[nH]sc2c1c(=O)c1cc(F)c(-c3ccc(O)cc3)cc1n2C1CC1 | 0.125 (≈ 0.339 µM) | 0.03 (≈ 0.0814 µM) | 8 | 0.004 (≈ 0.0109 µM) | 0.8 | 25 | 15 |
| COc1c(N2C[C@@H]3CCCN[C@@H]3C2)c(F)cc2c(=O)c(C(=O)O)cn(C3CC3)c12 [MOXIFLOXACIN] | 2 (≈ 4.98 µM) | 0.015 (≈ 0.0374 µM) | > 100 | 0.06 (≈ 0.149 µM) | – | – | – |
| NC(=O)c1cccc(-c2cc3c(cc2F)c(=O)c2c(=O)[nH]sc2n3C2CC2)c1 | 2 (≈ 5.06 µM) | 0.125 (≈ 0.316 µM) | – | 0.008 (≈ 0.0202 µM) | – | – | – |
| COc1cccc(-c2cc3c(cc2F)c(=O)c2c(=O)[nH]sc2n3C2CC2)c1 | 2 (≈ 5.23 µM) | 0.125 (≈ 0.327 µM) | 26 | 0.004 (≈ 0.0105 µM) | – | – | – |
| CN(C)c1ccc(-c2cc3c(cc2F)c(=O)c2c(=O)[nH]sc2n3C2CC2)cc1 | 4 (≈ 10.1 µM) | 0.5 (≈ 1.26 µM) | 51 | 0.001 (≈ 0.00253 µM) | – | – | – |
| O=C(O)c1cn(C2CC2)c2cc(N3CCNCC3)c(F)cc2c1=O [CIPROFLOXACIN] | 32 (≈ 96.6 µM) | – | > 100 | 0.25 (≈ 0.754 µM) | – | – | – |
| COc1cc(-c2cc3c(cc2F)c(=O)c2c(=O)[nH]sc2n3C2CC2)ccc1O | 0.125 (≈ 0.314 µM) | 0.06 (≈ 0.151 µM) | 4 | 0.001 (≈ 0.00251 µM) | – | – | – |
| O=c1[nH]sc2c1c(=O)c1cc(F)c(-c3cccc(C4CCCCN4)c3)cc1n2C1CC1 (stereo not drawn) | 8 (≈ 18.4 µM) | 0.125 (≈ 0.287 µM) | 4 | 0.06 (≈ 0.138 µM) | 0.7 | 2.7 | – |
| COc1c(N2CCNC(C)C2)c(F)cc2c(=O)c(C(=O)O)cn(C3CC3)c12 (stereo not drawn) [GATIFLOXACIN] | 8 (≈ 21.3 µM) | 0.015 (≈ 0.04 µM) | 67 | 0.125 (≈ 0.333 µM) | 0.5 | 1.2 | – |
| O=c1[nH]sc2c1c(=O)c1cc(F)c(-c3cccc(CO)c3)cc1n2C1CC1 | 2 (≈ 5.23 µM) | 0.125 (≈ 0.327 µM) | – | 0.008 (≈ 0.0209 µM) | 0.5 | 8.2 | – |
| Nc1cccc(-c2cc3c(cc2F)c(=O)c2c(=O)[nH]sc2n3C2CC2)c1 | 8 (≈ 21.8 µM) | 0.004 (≈ 0.0109 µM) | > 100 | 0.008 (≈ 0.0218 µM) | 3.1 | 10 | – |
| NCc1cccc(-c2cc3c(cc2F)c(=O)c2c(=O)[nH]sc2n3C2CC2)c1 | 2 (≈ 5.24 µM) | 0.015 (≈ 0.0393 µM) | 8 | 0.015 (≈ 0.0393 µM) | 0.1 | 0.2 | – |
| O=c1[nH]sc2c1c(=O)c1cc(F)c(-c3ccccc3)cc1n2C1CC1 | 16 (≈ 45.4 µM) | 0.06 (≈ 0.17 µM) | > 100 | 0.004 (≈ 0.0114 µM) | – | – | – |
